Sampled rows, rich in hits. Any-hit rate of the full collection: about 3.5%.
RGS4 inh: RGS4 inhibitors, primary screen, cell-based, HEK293 M3R inducible RGS4, calcium flux | Regulator of G-protein signaling 4 (Homo sapiens), P49798 | Fluo-4 calcium flux; hits give high values; triggered by carbachol at its EC20 | B-score at 10 µM | actives 0.45% (n = 310,000) | AID 463165, 2010;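 active = B-score, a plate-corrected calcium signal, over three deviations above library mean, with baseline fluorescence within five deviations of library mean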;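 also: RGS4 expression induced by doxycycline in cells with stable M3 receptor; B-score is computed from the integrated fluorescence ratio over baseline after carbachol; higher B-score means a larger calcium signal and so more RGS4 inhibition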
Target sequence (P49798 whole entry, looked up): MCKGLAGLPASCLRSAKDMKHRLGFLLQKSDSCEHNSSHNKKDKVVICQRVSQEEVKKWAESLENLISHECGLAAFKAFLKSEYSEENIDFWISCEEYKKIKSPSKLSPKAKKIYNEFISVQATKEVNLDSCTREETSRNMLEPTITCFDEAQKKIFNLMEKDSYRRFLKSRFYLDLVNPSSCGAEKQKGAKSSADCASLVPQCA
MrgX1 antag: antagonists of human MrgX1 receptor, primary screen, HEK293 cells, Fluo-4 calcium flux; Mas-related G-protein coupled receptor member X1 (Homo sapiens), Q96LB2; BAM8-22 antagonism; hits give low values; B-score at 10 µM; actives 1.3% (n = 310,000); AID 588676, 2011;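 active = calcium-response B-score plate-corrected more than 3 library SD below zero, starting fluorescence within 5 deviations, no agonist response on first addition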;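 also: peak minus trough fluorescence over baseline after final BAM8-22 challenge near maximal dose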
Target sequence (Q96LB2 whole entry, looked up): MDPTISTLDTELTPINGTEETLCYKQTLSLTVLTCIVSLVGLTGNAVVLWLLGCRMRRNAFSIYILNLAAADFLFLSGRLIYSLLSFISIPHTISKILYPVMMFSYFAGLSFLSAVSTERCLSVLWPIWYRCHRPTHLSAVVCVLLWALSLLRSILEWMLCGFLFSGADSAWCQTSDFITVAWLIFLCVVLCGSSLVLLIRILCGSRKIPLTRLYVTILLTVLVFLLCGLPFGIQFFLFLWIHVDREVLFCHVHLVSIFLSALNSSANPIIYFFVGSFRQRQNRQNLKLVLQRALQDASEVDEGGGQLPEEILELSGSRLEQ
MrgX1 allo act: positive allosteric modulators of MrgX1, primary screen, HEK293 cells, Fluo-4 calcium flux; FDSS; hits give high values; actives 0.63% (n = 310,000); B-score at 10 µM; Mas-related G-protein coupled receptor member X1 (Homo sapiens), Q96LB2; AID 588675, 2011;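 active = plate-corrected calcium response at least 3 library SD above typical, normal starting fluorescence, not activating the receptor alone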;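 also: compound read alongside a low EC10 to EC30 dose of BAM8-22 agonist; peak minus trough fluorescence over baseline measured at the second addition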
RGS4 pot: RGS4 potentiators or activators, primary screen, cell-based, HEK293 M3R inducible RGS4, calcium flux. carbachol calcium flux Fluo4; hits give low values. B-score at 10 µM. actives 0.92% (n = 310,000). AID 463111, 2010;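 active = B-score of the integrated calcium signal more than 4 SD below the library mean, with starting fluorescence not abnormally high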;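 also: negative B-score means reduced calcium response which marks RGS4 activation or potentiation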
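Assay system: HEK293 FlpIn-TREx cells, stable M3R, doxycycline-inducible RGS4 / Probe or stimulus: carbachol, ECmax concentration / Times: overnight RGS4 induction, 30 min dye load 37 °C, 20 min compound RT / Signal: kinetic calcium fluorescence imaging with Fluo4-AM dye, 2 µM / Measure: Agonist-evoked peak-minus-minimum fluorescence over baseline, integrated ratio, B score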
MrgX1 ag: agonists of human MrgX1 receptor, primary screen, HEK293 cells, Fluo-4 calcium flux | Mas-related G-protein coupled receptor member X1 (Homo sapiens), Q96LB2 | Fluo-4 calcium fluorescence, agonist mode; hits give high values | B-score at 10 µM | actives 0.44% (n = 310,000) | AID 588627, 2011;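 active = calcium response B-score plate-corrected fluorescence ratio at least 3 library SD, with starting fluorescence B-score inside 5 SD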
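Material: MrgX1-expressing HEK293 cells / Dosing: compound as first of three additions / Incubation: overnight seeding, then 1 h dark dye loading / Signal: Fluo-4 NW calcium fluorescence / Evaluation: B-scored fluorescence response ratio / Benchmarks: positive and negative control wells on each plate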
RGS4 block valid: enhanced carbachol calcium response, M3R/RGS4 cells, RGS4 inhibitor project, cell-based, validation screen, HEK293 M3R/RGS4, calcium flux | shares compounds with RGS4 inh | carbachol calcium Fluo-4 fluorescence; carbachol added at its EC20; 0 = buffer wells, 100 = carbachol control | actives 65% (n = 1,700) | calcium response, % at 10 µM;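 active = duplicate-averaged calcium response above the buffer-only control mean plus 5 SD of those controls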;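 also: integrated fluorescence ratio F max minus min over baseline F0; higher response in RGS4-induced cells means RGS4 inhibition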
M3R Ca ctr: carbachol calcium response in non-induced M3R cells, confirmation, counter-screen for RGS4 inhibitor project, cell-based, HEK293 M3R. carbachol calcium Fluo-4; submaximal (EC20) carbachol stimulus; buffer wells 0%, carbachol control wells 100%. activity (percent), % at 10 µM. actives 20% (n = 1,900). AID 493000, 2010. shares compounds with RGS4 inh; call rule not given here;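 also: RGS4 induction absent so cells express M3R without RGS4; higher means more calcium signal and flags a non-specific hit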
M3R basal Ca ctr: signal in non-induced cells without carbachol, RGS4 inhibitor counter-screen; shares compounds with RGS4 inh; calcium response (agonist-mode artifact), % at 10 µM; HEK293 M3R/RGS4 non-induced, Fluo-4 calcium, no carbachol; normalised: buffer wells 0%, carbachol wells 100%; actives 22% (n = 1,900);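 active = duplicate-averaged calcium rise in uninduced cells above buffer wells' mean plus 5 SD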
Active calls of the source: *; i = inactive; · = no result given.

SMILES | RGS4 inh | MrgX1 antag | MrgX1 allo act | RGS4 pot | MrgX1 ag | RGS4 block valid | M3R Ca ctr | M3R basal Ca ctr
O=C(NC(C(=O)N/N=C/c1c2ccccc2cc2ccccc12)c1n[nH]c(=O)c2ccccc12)c1ccccc1 (stereo unspecified) | i | i | i | i | i | i | i | 127.5%*
O=C(Nc1cccc(NC(=O)c2cncc(Br)c2)c1)c1cncc(Br)c1 | i | i | i | i | i | · | · | ·
CCCCn1c(N)c(N(CC(C)C)C(=O)C2=NN(c3cc(C)ccc3C)C(=O)CC2)c(=O)[nH]c1=O | i | i | i | i | i | · | · | ·
O=C(CCN1CCN(c2ccccc2)CC1)c1ccc(Cl)cc1 | 23.9* | i | i | i | i | i | 35.0%* | 19.5%*
Cc1ccc(S(=O)(=O)NCCC(=O)Nc2ncccc2O)cc1C | i | i | i | i | i | · | · | ·
COC(=O)Cn1cnc2c(cnn2-c2ccc(C)cc2)c1=O | i | i | i | i | i | · | · | ·
COc1ccc(C(C[N+](=O)[O-])c2c(-c3ccccc3)cc3ccccn23)cc1OC (stereo unspecified) | 12.8* | i | i | i | 54.6* | 12.0%* | i | i
O=C(CCc1nnc(C2CCCCC2)o1)N1CCN(C2CCCCC2)CC1 | i | i | i | i | i | · | · | ·
Cc1ccc(N(CC(=O)N=Nc2c(O)[nH]c3ccccc23)S(C)(=O)=O)c(C)c1 | i | i | i | i | i | i | i | i
O=C(Nc1ccc(Br)cc1)c1cnc[nH]1 | i | i | i | i | i | · | · | ·
O=C(NC(C(=O)N/N=C/c1ccccc1)c1n[nH]c(=O)c2ccccc12)c1ccccc1 (stereo unspecified) | i | i | i | i | i | i | i | 10.5%*
O=C(CC1C(=O)NCCN1C(=O)Nc1ccccc1)Nc1ccc(F)cc1 (stereo unspecified) | i | i | i | i | i | · | i | i
COc1ccc(N2C(=O)CC(Sc3ncn[nH]3)C2=O)c(OC)c1 (stereo unspecified) | 12.4* | i | i | i | i | 21.5%* | i | i
CCCOc1ccc(C(=O)CCN2CCCCC2)cc1 | i | i | i | i | i | i | i | 11.5%*
OCC(CO)(CO)N=Cc1cc(Br)ccc1O | 5.85* | i | i | i | i | i | i | i
CCCCc1cc(=O)oc2cc(OCC(=O)Nc3ccccn3)ccc12 | i | i | i | i | i | · | · | ·
Cc1ccc(S(=O)(=O)/N=C2/NC(=O)/C(=C/c3ccncc3)S2)cc1 | 4.91* | i | i | i | i | 16.0%* | i | i
COc1ccc(OCC(O)CNS(=O)(=O)c2cccs2)cc1 (stereo unspecified) | i | i | i | i | i | · | · | ·
O=C(O)c1cc2c(N3CCC(Cc4ccccc4)CC3)ncnc2s1 | 16.6* | i | i | i | i | 57.5%* | 50.5%* | i
O=C(COc1cc2oc(=O)c3c(c2cc1Cl)CCC3)NCCCn1ccnc1 | i | i | i | i | i | · | · | ·
O=C(/C=C/c1ccc(F)cc1)Nc1ccc(S(=O)(=O)Nc2ncccn2)cc1 | i | i | i | i | i | i | i | 29.0%*
CCOC(=O)Cc1csc(NC(=S)NC(=O)c2ccc([N+](=O)[O-])cc2)n1 | i | i | i | i | i | · | · | ·

Source: PubChem (Johns Hopkins Ion Channel Center)
